# The source made the active and inactive calls. No cut-off for these calls is given here.
# What was measured:
# [1] = tested on: Enterococcus faecalis; experiment: Antibacterial activity against Enterococcus faecalis ATCC 29212 assessed as diameter of zone inhibition measured after 18 hrs by CLSI disc diffusion method; format: functional
# Procedure, shortened: (§1)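 Disc diffusion on Mueller-Hinton II agar. Compounds dissolved in DMSO. Strains stored at -80 °C and subcultured twice on tryptic soy agar before testing. Inhibition zones read after 35 °C, 18 h.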
# [2] = tested on: Pseudomonas aeruginosa; experiment: Antibacterial activity against Pseudomonas aeruginosa ATCC 27853 assessed as fold reduction of MIC in presence of efflux pump inhibitor PAbetaN incubated for 18 hrs microdilution method; format: functional
# Procedure, shortened: (§2)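 MICs determined with and without PAβN at 50 mg/L in Mueller-Hinton broth containing 1 mM MgSO₄. 2-fold serial dilutions per CLSI. Fold change taken from the paired MICs after 35 °C, 18 h.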
# [3] = tested on: Staphylococcus epidermidis; experiment: Bactericidal activity against Staphylococcus epidermidis ATCC 12228 measured after 18 hrs by CLSI broth dilution method; format: functional; conditions: ATCC 12228, 18 h
# Procedure, shortened: (§3)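 Strains stored at -80 °C and subcultured twice on tryptic soy agar before testing. Compounds dissolved in DMSO. […] MBC then determined per CLSI recommendations.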
# [4] = tested on: Klebsiella pneumoniae; conditions: ATCC 13883
# [5] = tested on: Stenotrophomonas maltophilia; experiment: Antibacterial activity against Stenotrophomonas maltophilia ATCC 13637 assessed as fold reduction of MIC in presence of efflux pump inhibitor PAbetaN incubated for 18 hrs by broth microdilution method; format: functional; procedure, shortened: as §2
# [6] = tested on: Enterobacter cloacae; experiment: Antibacterial activity against Enterobacter cloacae DSM 6234 measured after 18 hrs by CLSI broth dilution method; format: functional; conditions: DSM 6234, 18 h
# Procedure, shortened: (§4)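 Broth MIC in Mueller-Hinton II broth following CLSI, compounds dissolved in DMSO. Strains subcultured twice on tryptic soy agar before testing. Growth read after 35 °C, 18 h.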
# [7] = tested on: Burkholderia cepacia; experiment: Antibacterial activity against Burkholderia cepacia ATCC 25416 measured after 18 hrs by CLSI broth dilution method; format: functional; conditions: ATCC 25416, 18 h; procedure, shortened: as §4
# [8] = tested on: Stenotrophomonas maltophilia; experiment: Antibacterial activity against Stenotrophomonas maltophilia ATCC 13637 assessed as diameter of zone inhibition measured after 18 hrs by CLSI disc diffusion method; format: functional; procedure, shortened: as §1
# [9] = tested on: Proteus mirabilis; experiment: Antibacterial activity against Proteus mirabilis ATCC 12453 assessed as diameter of zone inhibition measured after 18 hrs by CLSI disc diffusion method; format: functional; procedure, shortened: as §1
# [10] = tested on: Saccharomyces cerevisiae; experiment: Antifungal activity against Saccharomyces cerevisiae ATCC 9763 diameter of zone inhibition incubated for 24 hrs by CLSI disc diffusion method; format: functional
# Procedure, shortened: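 Disc-diffusion run on Mueller-Hinton II agar with 2% glucose and 0.5 mg/L methylene blue, using compounds in DMSO. Yeast was precultured on Sabouraud dextrose agar (24–48 h, 30 °C). Zones read after 24 h at 35 °C.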
# [11] = tested on: Bordetella bronchiseptica; experiment: Antibacterial activity against Bordetella bronchiseptica ATCC 4617 measured after 18 hrs by CLSI broth dilution method; format: functional; conditions: ATCC 4617, 18 h; procedure, shortened: as §4
# [12] = tested on: Candida parapsilosis; experiment: Antifungal activity against Candida parapsilosis ATCC 22019 assessed as decrease in fungal cell growth at 0.78 to 12.5 mg/L incubated for 24 hrs by CLSI broth dilution method; format: functional; conditions: Lodderomyces parapsilosis, ATCC 22019, 24 h
# Procedure, shortened: (§5)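 Yeast broth dilution in RPMI 1640 with 2% glucose, compounds in DMSO. Yeasts pre-grown on Sabouraud dextrose agar. Growth read after 35 °C, 24 h.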
# [13] = tested on: Serratia marcescens; experiment: Antibacterial activity against Serratia marcescens ATCC 13880 measured after 18 hrs by CLSI broth dilution method; format: functional; conditions: ATCC 13880, 18 h; procedure, shortened: as §4
# [14] = tested on: Enterococcus faecium; experiment: Antibacterial activity against Enterococcus faecium ATCC 6057 measured after 18 hrs by CLSI broth dilution method; format: functional; conditions: ATCC 6057, 18 h; procedure, shortened: as §4
# [15] = tested on: Stenotrophomonas maltophilia; experiment: Antibacterial activity against Stenotrophomonas maltophilia ATCC 13637 measured after 18 hrs by CLSI broth dilution method; format: functional; conditions: ATCC 13637, 18 h; procedure, shortened: as §4
# [16] = tested on: Candida tropicalis; experiment: Antifungal activity against Candida tropicalis IBA 171 assessed as decrease in fungal cell growth at 0.78 to 12.5 mg/L incubated for 24 hrs by CLSI broth dilution method; format: functional; conditions: IBA 171, 24 h; procedure, shortened: as §5
# [17] = tested on: Candida albicans; experiment: Antifungal activity against Candida albicans ATCC 90028 assessed as decrease in fungal cell growth at 0.78 to 12.5 mg/L incubated for 24 hrs by CLSI broth dilution method; format: functional; conditions: ATCC 90028, 24 h; procedure, shortened: as §5
# [18] = tested on: Staphylococcus aureus; experiment: Bactericidal activity against Staphylococcus aureus ATCC 6538P measured after 18 hrs by CLSI broth dilution method; format: functional; procedure, shortened: as §3
Compound,MIC [6] [µg/mL],MIC [7] [µg/mL],MIC [11] [µg/mL],MIC [12] [µg/mL],MIC [13] [µg/mL],MIC [14] [µg/mL],MIC [15] [µg/mL],MIC [16] [µg/mL],MIC [17] [µg/mL],diameter of the inhibition zone (DIZ) [1],fold change (FC) [2],MBC [3] [µg/mL],DIZ [4],fold change (FC) [5],diameter of the inhibition zone (DIZ) [8],diameter of the inhibition zone (DIZ) [9],diameter of the inhibition zone (DIZ) [10],MBC [18] [µg/mL]
C[Si]1(C)OB(O)c2ccccc21,> 200,200,> 200,25,> 200,200,> 200,25,100,inactive,8,–,inactive,8,inactive,inactive,36 mm,–
C[Si]1(C)OB(O)c2ccc(Cl)c(Cl)c21,> 400,> 400,100,12.5,> 400,25,200,3.12,12.5,21 mm,64,50,inactive,32,13 mm,inactive,36 mm,100
C[Si]1(C)OB(O)c2cccc(B(O)O)c21,> 400,> 400,> 400,400,> 400,400,> 400,400,> 400,inactive,4,–,inactive,16,12 mm,inactive,inactive,–
C[Si]1(C)OB(O)c2ccc(Cl)cc21,> 400,> 400,400,25,> 400,50,100,6.25,12.5,17 mm,32,50,inactive,16,19 mm,inactive,47 mm,400
C[Si]1(C)OB(O)c2ccc(C(F)(F)F)cc21,> 400,> 400,400,100,> 400,25,400,25,50,12 mm,8,50,inactive,16,14 mm,inactive,15 mm,100

# Second part, led by results:
MIC [6] [µg/mL],MIC [7] [µg/mL],MIC [11] [µg/mL],MIC [12] [µg/mL],MIC [13] [µg/mL],MIC [14] [µg/mL],MIC [15] [µg/mL],MIC [16] [µg/mL],MIC [17] [µg/mL],Compound,diameter of the inhibition zone (DIZ) [1],fold change (FC) [2],MBC [3] [µg/mL],DIZ [4],fold change (FC) [5],diameter of the inhibition zone (DIZ) [8],diameter of the inhibition zone (DIZ) [9],diameter of the inhibition zone (DIZ) [10],MBC [18] [µg/mL]
> 400,> 400,400,100,> 400,400,400,200,400,C[Si]1(C)OB(O)c2c(C=O)cc(F)c(F)c21,inactive,4,400,inactive,4,inactive,inactive,13 mm,100
> 400,> 400,> 400,25,> 400,200,200,12.5,25,C[Si]1(C)OB(O)c2ccc(F)cc21,inactive,16,–,inactive,8,12 mm,inactive,46 mm,400
> 400,> 400,> 400,400,> 400,200,> 400,200,400,C[Si]1(C)OB(O)c2cc(C=O)cc(F)c21,inactive,4,200,inactive,8,inactive,inactive,inactive,100
> 400,> 400,400,100,> 400,200,400,0.78,50,C[Si]1(C)OB(O)c2cc(F)c(F)cc21,inactive,8,–,inactive,16,14 mm,inactive,57 mm,–
> 400,> 400,> 400,400,> 400,> 400,200,> 400,> 400,C[Si]1(C)OB(O)c2cc(F)c(CO)c(F)c21,inactive,4,–,inactive,16,inactive,inactive,inactive,–
> 400,> 400,200,100,> 400,200,200,50,50,C[Si]1(C)OB(O)c2cccc(F)c21,13 mm,16,–,inactive,8,11 mm,16 mm,45 mm,–
> 400,> 400,> 400,25,> 400,50,> 400,100,> 400,C[Si]1(C)OB(O)c2cc(F)c(C=O)c(F)c21,inactive,8,–,inactive,8,11 mm,inactive,inactive,–
> 400,> 400,> 400,400,> 400,200,> 400,200,400,C[Si]1(C)OB(O)c2ccc(C=O)c(F)c21,inactive,4,100,inactive,16,inactive,inactive,inactive,100

# Source: ChEMBL document CHEMBL4346672, “Antimicrobial and KPC/AmpC inhibitory activity of functionalized benzosiloxaboroles” (Eur J Med Chem, 2019)
